Active and inactive are the calls of the source. Rule as the data show it, unless noted: active = inhibition above about 30%; inactive = the rest.
What was measured:
[1] = HUVEC growth inhibition – cell-based, human, primary screen (AID 575;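 active = viability at or below 30% in both replicate assays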;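 also: 100% = median of untreated cell wells with 0.1% DMSO on each plate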); settings: HUVEC proliferation, CellTiter-Glo luminescence, 72 h; at 10 µM; stronger effect = lower value
Outline: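 Timing: 72 h treatment at 37 °C; material: HUVEC primary cells; technique: CellTiter-Glo luminescence measuring cellular ATP; controls: vehicle and MePR control wells; measure: percent of median DMSO-control luminescence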

[2] = H69AR cell proliferation blockers – human, duplicate replicates, primary screen (AID 580;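 active = viability at or under a set limit in both replicates, limit being median viability minus 3 SD, cut at about 48% in these data, passing the limit was not always enough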;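 also: 100% = mean luminescence of untreated wells and 0% = no signal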); settings: H69AR lung tumor cells viability, ATP luminescence, 72 h; at 10 µM; stronger effect = lower value
[3] = MRP1 drug-resistance reversers in H69AR cells – cell-based, doxorubicin co-treatment, pilot screen (AID 601;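 active = viability loss from added drug above about 55%, and viability with drug at most 40%, in both replicates, limit read from the data, passing the limit was not always enough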); settings: CellTiter-Glo, 72 h, at 10 µM; for differential viability (reversal): stronger effect = higher value
[4] = yeast transport mutant growth inhibition pilot in 384-well plates, post-Golgi transport modulator project (AID 636; in the data active = inhibition above about 31%); settings: absorbance 615 nm, about 18 h, stronger effect = higher value
[5] = growth suppression of yeast trafficking mutant, preliminary HTS, modulators of trafficking downstream of Golgi apparatus project, 1536-format plate, OD 615 nm (AID 637); settings: yeast transport mutant growth, absorbance 615 nm, 18 h; stronger effect = higher value
[6] = H69AR cells + 2 uM doxorubicin, measured here: viability with 2 uM doxorubicin, stronger effect = lower value
[7] = H69AR cells, compound alone cytotoxicity

Row | Compound | viability [1] | viability [2] | differential viability (reversal) ([3]; H69AR cells + 2 uM doxorubicin) | viability [3, 6] [%] | viability [3, 7] [%] | inhibition [4] | inhibition [5]
1 | CCS(=O)(=O)N1CCCC(C(=O)NCCc2ccc(OC)c(OC)c2)C1 (stereo not given) | 101% (inactive) | 104% (inactive) | 9.14% (inactive) | 94.5 | 104 | 1.07% (inactive) | -0.95% (inactive)
2 | Cn1c(Cc2csc(N)n2)nnc1SCC(=O)NC1CCCCC1 | 112% (inactive) | 96.8% (inactive) | -5.84% (inactive) | 103 | 96.8 | 0.92% (inactive) | -0.63% (inactive)
3 | c1ccc(-c2nn3nnnc3c3ccccc23)cc1 | 105% (inactive) | 90.8% (inactive) | 0.43% (inactive) | 90.3 | 90.8 | -1.04% (inactive) | 0.79% (inactive)
4 | CC1(C)CC(=O)c2c(O)cc(O)cc2O1 | 107% (inactive) | 99.7% (inactive) | 15.4% (inactive) | 84.3 | 99.7 | -8.42% (inactive) | -1.43% (inactive)
5 | COC(=O)Cn1cc(C(=O)c2cccs2)c2ccccc21 | 103% (inactive) | 96.4% (inactive) | 9.54% (inactive) | 86.9 | 96.4 | -2.34% (inactive) | 1.43% (inactive)
6 | CCCn1c(SCC(=O)Nc2ccccc2C(=O)OCC)nc2c1c(=O)n(C)c(=O)n2C | 102% (inactive) | 95.7% (inactive) | 2.55% (inactive) | 93.1 | 95.7 | -8% (inactive) | -3.02% (inactive)
7 | CCc1cc2c(NCCC(=O)O)nc(C)nc2s1 | 89.2% (inactive) | 75.5% (inactive) | -12.1% (inactive) | 87.6 | 75.5 | 0.65% (inactive) | 13.3% (inactive)
8 | COCC(=O)Nc1sc2c(c1C(=O)OC)CCC(C)C2 (stereo not given) | 88.4% (inactive) | 94.8% (inactive) | 4.53% (inactive) | 90.3 | 94.8 | -2.76% (inactive) | 5.08% (inactive)
9 | CC(NC(=O)OCc1ccccc1)C(=O)N1CC(O)CC1C(=O)O (stereo not given) | 82.5% (inactive) | 98.5% (inactive) | 17.6% (inactive) | 81 | 98.5 | -0.39% (inactive) | -1.59% (inactive)
10 | CCOC(=O)c1cc(-c2ccc(N)cc2)sc1N | 92.5% (inactive) | 93.4% (inactive) | 8.46% (inactive) | 84.9 | 93.4 | -5.07% (inactive) | -0.95% (inactive)
11 | CC1CCN(C(=O)c2ccc(C(=O)N3CCC(C)CC3)cc2)CC1 | 87.3% (inactive) | 101% (inactive) | 5.22% (inactive) | 95.4 | 101 | -0.66% (inactive) | 0.48% (inactive)
12 | COc1ccc(N(CC(=O)Nc2ccccc2SC)S(C)(=O)=O)cc1OC | 113% (inactive) | 98.2% (inactive) | 7.5% (inactive) | 90.7 | 98.2 | -2.63% (inactive) | 1.75% (inactive)
13 | CN(C)S(=O)(=O)c1cccc(C(=O)Nc2cccnc2)c1 | 83.9% (inactive) | 89.5% (inactive) | 7.48% (inactive) | 82 | 89.5 | -4.93% (inactive) | 1.43% (inactive)
14 | COC(=O)c1[nH]c2c(c1C)C(=O)CC(c1cccs1)C2 (stereo not given) | 44.9% (inactive) | 36.7% (active) | -39.3% (inactive) | 76 | 36.7 | -6.05% (inactive) | 4.13% (inactive)
15 | O=C(CCN1CCN(CCO)CC1)Nc1ccc(OCc2ccccc2)cc1 | 76.5% (inactive) | 88.9% (inactive) | 6.03% (inactive) | 82.9 | 88.9 | -2.6% (inactive) | -6.67% (inactive)
16 | COc1cccc(C(=O)Nc2ccc(NC(=O)C(C)(C)C)cn2)c1 | 96% (inactive) | 76.2% (inactive) | 2.62% (inactive) | 73.5 | 76.2 | 2.34% (inactive) | -0.48% (inactive)
17 | CN1CCN(CC#CCC(O)(c2ccccc2)C2CCCC2)CC1 (stereo not given) | 102% (inactive) | 91.7% (inactive) | 1.13% (inactive) | 90.5 | 91.7 | -6.4% (inactive) | -2.38% (inactive)
18 | O=C(c1cnn2c1NC(c1ccco1)CC2C(F)(F)F)N1CCN(c2cccc(Cl)c2)CC1 (stereo not given) | 48.7% (inactive) | 9.38% (active) | -61.4% (inactive) | 70.8 | 9.38 | -6% (inactive) | -2.22% (inactive)
19 | CN1CCCc2cc(C#N)c(=O)[nH]c21 | 99.7% (inactive) | 107% (inactive) | 8.18% (inactive) | 99.3 | 107 | -5.71% (inactive) | -2.38% (inactive)
20 | COc1ccc2c(c1)c1c(n2C(C)=O)C(OC(C)=O)=NCC1 | 92.4% (inactive) | 87.4% (inactive) | -0.05% (inactive) | 87.5 | 87.4 | -5.39% (inactive) | 5.71% (inactive)

Source: PubChem BioAssay
